Experimental data gathered from unrelated publications.
Protocols differ between the studies behind these lines.
RPS6KA2: Ribosomal protein S6 kinase alpha-2 (RPS6KA2, Homo sapiens, UniProt Q15349)
RPS6KA2 C-terminal kinase domain: Ribosomal protein S6 kinase alpha-2, C-terminal kinase domain (RPS6KA2, Homo sapiens, UniProt Q15349)
RPS6KA2 N-terminal kinase domain: Ribosomal protein S6 kinase alpha-2, N-terminal kinase domain (RPS6KA2, Homo sapiens, UniProt Q15349)

CNCc1ccc(-c2cc(-c3nc(-c4ccc(S(=O)(=O)C(C)C)cc4)cnc3N)on2)cc1
inhibition (RPS6KA2; enzyme activity; inhibitor; 2 µM): 49%

CCCOc1ccc(OC)c(F)c1C(=O)c1ccc(C(=O)N[C@@H]2CNC[C@H]2NC(=O)c2ccc3[nH]ncc3c2)cc1
remaining activity (RPS6KA2; enzyme activity; inhibitor; 10 µM): 6%

CNC(=O)Nc1ccc2c(c1)[C@@]1(CC2)OC(=O)N(CC(=O)N(Cc2ccc(F)cc2)[C@@H](C)C(F)(F)F)C1=O
remaining binding (RPS6KA2 C-terminal kinase domain; cell-free assay; competition with immobilised ligand; 1 µM): 100%

N[C@H]1CCN(c2nccc(-c3cnn4ncccc34)n2)C1
remaining binding (RPS6KA2 C-terminal kinase domain; binding; competition with immobilised ligand; 1 µM): 91%

COc1cc2ncnc(Nc3ccc(Oc4ccccc4)c(C)c3C)c2cc1OC
inhibition (RPS6KA2; enzyme activity; inhibitor; 1 µM): 2%

CN(C)C(=O)Cn1cc(-c2nc([C@@](C)(c3ccc(-c4cnc(N)nc4)cc3)C3CC3)no2)cn1
remaining binding (RPS6KA2 N-terminal kinase domain; cell-free assay; competition with immobilised ligand; 1 µM): 85%

CC(C)(C)c1nc2c(s1)c1nc(N)ncc1c1ccc(NS(=O)(=O)c3c(F)cccc3F)c(F)c12
remaining activity (RPS6KA2; enzyme activity; inhibitor; radiometric; 1 µM): 84%

Cc1cnn2ncc(-c3ccnc(N(C)C)n3)c2c1
remaining binding (RPS6KA2 N-terminal kinase domain; binding; competition with immobilised ligand; 1 µM): 85%

Cc1ccc(Nc2nccc(N(C)c3ccc4c(C)n(C)nc4c3)n2)cc1S(N)(=O)=O
inhibition (RPS6KA2; enzyme activity; inhibitor; 0.3 µM): 27%

C[C@H]1CCN(c2nccc(-c3cnn4ncccc34)n2)C1
remaining binding (RPS6KA2 C-terminal kinase domain; binding; competition with immobilised ligand; 1 µM): 100%

Nc1ncnc2occ(-c3ccc(NC(=O)Nc4cc(C(F)(F)F)ccc4F)cc3)c12
remaining signal (RPS6KA2 C-terminal kinase domain; cell-free assay; inhibitor; 20 µM): 2.3%

CCS(=O)(=O)c1cc2cc(C[C@](O)(CC(C)(C)c3ccc(F)cc3C(N)=O)C(F)(F)F)[nH]c2cn1
remaining binding (RPS6KA2 N-terminal kinase domain; cell-free assay; competition with immobilised ligand; 1 µM): 100%

CN(C)c1ncc(F)c(-c2cnn3ncccc23)n1
remaining binding (RPS6KA2 C-terminal kinase domain; binding; competition with immobilised ligand; 1 µM): 97%

CCCCN(CCCC)C(=O)CN1C[C@@H](c2cc(OC)c3c(c2)OCO3)[C@H](C(=O)O)[C@H]1CC(C)(C)CCC
remaining binding (RPS6KA2 C-terminal kinase domain; cell-free assay; competition with immobilised ligand; 1 µM): 90.2%

CCN(CC)c1ccc(C2=NNC(=O)CC2C)cc1[N+](=O)[O-] (centres unmarked)
remaining activity (RPS6KA2; enzyme activity; inhibitor; 10 µM): 98%

FC(F)(F)c1ccc2c(c1)nc(-c1cccnc1)n2C1CC1
remaining binding (RPS6KA2 N-terminal kinase domain; cell-free assay; competition with immobilised ligand; 1 µM): 100%

CN(c1nccc(-c2cnn3ncccc23)n1)C1CC1
remaining binding (RPS6KA2 N-terminal kinase domain; binding; competition with immobilised ligand; 1 µM): 99%
